HePTP inhibitor – blocks human HePTP tyrosine phosphatase; inhibition, % at 20 µM; AID 521; recombinant HePTP phosphatase activity, OD absorbance; 110,000 tested, 0.64% active; in the data active = inhibition above about 50%;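 note: plate controls were vehicle for no effect and reference inhibitor for full effect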
Target sequence (P35236 whole entry, looked up): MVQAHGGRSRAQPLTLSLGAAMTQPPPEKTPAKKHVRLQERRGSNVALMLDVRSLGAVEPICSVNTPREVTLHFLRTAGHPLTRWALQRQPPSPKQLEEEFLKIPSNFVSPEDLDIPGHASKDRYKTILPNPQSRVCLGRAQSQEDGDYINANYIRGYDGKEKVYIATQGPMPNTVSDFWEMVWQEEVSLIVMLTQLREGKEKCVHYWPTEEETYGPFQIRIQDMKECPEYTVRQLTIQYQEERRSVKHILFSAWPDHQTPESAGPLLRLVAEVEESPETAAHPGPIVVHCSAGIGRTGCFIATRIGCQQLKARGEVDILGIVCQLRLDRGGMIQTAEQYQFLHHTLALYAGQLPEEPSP
JNK3 blocker – inhibitors of human JNK3 kinase; AID 746; inhibition, % at 8 µM; P53779; purified JNK3 kinase activity, HTS; 60,000 tested, 0.61% active; in the data active = inhibition above about 17%;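 note: 0% = DMSO and 100% = reference inhibitor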
HEK293 NFkB inh – lowers PMA/ionomycin-induced NF-kB signal in HEK293 cells. inhibition, % at 3 µM. 62,000 tested, 0.21% active. HEK-293 NF-kB luciferase reporter, luminescence;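 active = inhibition above the mean of all tested compounds plus 3 SD, cut at about 40% in these data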;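 note: 0% = stimulated DMSO wells and 100% = 10 µM reference inhibitor 5653914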
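Reagent: PMA plus ionomycin mix as NF-kB-activating stimulus. Assay system: NF-kB luciferase reporter HEK-293 cells. Technique: luminescence from luciferase substrate reagent. Incubation: 1 h compound pre-incubation, 16 h PMA/ionomycin at 37 °C. Benchmarks: DMSO only as uninhibited control, 10 µM reference inhibitor as full inhibition. Repeats: tested once.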
MMP13 inh – blocks human MMP13 activity; P45452; MMP-13 fTHP FRET cleavage, Mca fluorescence; inhibition, % at 4 µM; 65,000 tested, 0.07% active; AID 570;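 active = inhibition above the mean of compound-free control plate wells plus 3 SD, cut at about 14% in these data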;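 note: 0% = DMSO wells and 100% = wells with reference MMP-13 inhibitor after basal subtraction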
The depositor's hits bear a star; . = no result shown; ! = repeats disagree. A selection: hits, their analogues and other compounds. The true share with any hit is near 0.93%.

SMILES	HePTP inhibitor	JNK3 blocker	HEK293 NFkB inh	MMP13 inh
Cc1cccc(NC(=O)c2ccncc2)c1	-12.8	.	.	.
CC(=O)NS(=O)(=O)c1ccc(NC(=O)c2ccc([N+](=O)[O-])cc2[N+](=O)[O-])cc1	69.8*	.	.	.
O=C1NC(=S)N(c2ccccc2)C(=O)/C1=C/c1cccs1	4.3	.	.	.
Clc1ccc(-n2ncc3c(NCc4cccs4)ncnc32)cc1	6.7	0.8	.	-7.4
CC(C)=C1C2CCC1C(C(=O)NCCC(c1ccccc1)c1ccccc1)C2C(=O)O (centres undefined)	5.1	.	.	.
COc1ccc(S(=O)(=O)N2CCN(Cc3ccccc3)CC2)cc1	-2.6	-4.4	3.5	4.7
C(=N\N1CCN(c2ccccc2)CC1)/c1ccc(-c2ccccc2)cc1	-10.7	.	.	.
O=C(Nc1cccc2c1C(=O)c1ccccc1C2=O)c1ccc(Br)cc1	9.3	.	.	.
COc1ccc(C(C)=O)cc1N1C(=O)C2C3C=CC(C3=C(C)C)C2C1=O (centres undefined)	-5.0	.	.	.
O=C(Cn1c(NCCO)nc2ccccc21)c1cccc2ccccc12	-10.3	.	.	.
CCCc1nc(SCC(=O)N2CCCC2)c2ccccc2n1	2.8	17.4*	1.7	-3.0
O=C(COc1ccccc1[N+](=O)[O-])Nc1ccc(-c2nc3ccccc3o2)cc1	13.1	.	.	.
CC(=O)NC1=NC(=O)/C(=C\c2ccc(-c3ccc(C(=O)O)cc3)o2)S1	103.5*	.	.	.
O=C(O)CCCN1C(=O)/C(=C\c2ccc(-c3ccc(Br)cc3)o2)SC1=S	94.3*	.	.	.
O=C(Nc1nccs1)c1sc2ccccc2c1Cl	81.9*	.	.	.
CC(=O)NC1=NC(=O)/C(=C\c2ccc(Br)o2)S1	101.5*	.	.	.
COC(=O)C1=C(C)N(C)C(C)=C(C(=O)OC)C1c1ccsc1	105.1*!	-3.0	16.0	6.3
Cc1c(NC(=O)c2nn3c(C(F)(F)F)c4c(nc3c2Cl)-c2ccccc2CC4)c(=O)n(-c2ccccc2)n1C	-12.7	.	.	.
O=C(Nc1nc(-c2ccc(Cl)cc2)cs1)c1cccc(Cl)c1	3.1	.	.	.
CC(C)CC(=O)NC(C(Cl)(Cl)Cl)S(=O)(=O)c1ccccc1 (centres undefined)	7.4	.	.	.
O=C1/C(=C/c2ccc(Br)o2)SC(=S)N1Cc1ccccc1	56.0*	.	.	.
CC1=C(C(=O)OCc2ccc3c(c2)OCO3)C(c2ccc(Cl)cc2)NC(=O)N1 (centres undefined)	0.9	3.4	67.1*	2.3
CCOC(=O)c1cccc2c1-c1ccccc1/C2=N/O	-2.6	52.8*	-1.2	5.1
O=C(O)c1cccc(NC2=C(Cl)C(=O)N(c3ccc(Cl)cc3)C2=O)c1	103.6*	.	.	.
CCOC(=O)Cc1csc(NC(=O)COc2ccccc2[N+](=O)[O-])n1	8.8	.	.	.
SMILES	HePTP inhibitor	JNK3 blocker	HEK293 NFkB inh	MMP13 inh
C=C(C)COc1ccc(-c2nc(N)ncc2-c2ccc(OC)cc2)c(O)c1	4.0	22.9*	20.4	0.2
Cc1sc(NC(=O)/C=C\C(=O)O)nc1-c1ccccc1	103.0*	.	.	.
c1ccc(-c2cc(N3CCOCC3)nc(-c3ccccc3)n2)cc1	4.0	3.9	7.0	-5.3
C=C(C)COc1ccc(-c2ncncc2Oc2ccc(OC)cc2)c(O)c1	2.6	-4.4	21.2	-0.2
CCOc1ccc(/C(O)=C2\C(=O)C(=O)N(c3cc(C)on3)C2c2ccccc2OC)cc1 (centres undefined)	5.3	21.1*	13.3	5.0
COc1ccc(COC(=O)C2=C(C)NC(=O)NC2c2ccc(O)c(OC)c2)cc1 (centres undefined)	1.5	27.3*	15.1	7.8
Cc1ccc([N+](=O)[O-])cc1-c1ccc(/C=C2/C(=O)NC(=O)N(c3ccccc3)C2=O)o1	8.5	.	.	.
COC(=O)C1=C(C)N(CCc2ccc(OC)cc2)C(=O)C1	-6.2	-8.9	14.7	3.6
O=C(CN1CCOCC1)NCCNC(=O)c1ccccc1	-4.0	.	.	.
COc1c(Cl)ccc(Cl)c1C(=O)Nc1ccc(C)cc1	104.5*	.	.	.
CC1=C(C(=O)OCc2ccc3c(c2)OCO3)C(c2ccc(F)cc2)NC(=O)N1 (centres undefined)	6.6	4.3	45.0*	-0.3
Cc1cc2nc(-c3cc(NC(=O)c4ccco4)ccc3Cl)oc2cc1C	15.1	.	.	.
CC1CCc2c(sc(NC(=O)c3ccc(Cl)c(Cl)c3)c2C(N)=O)C1 (centres undefined)	104.7*	.	.	.
CCCOc1c(OC)cccc1C1CC(=O)Nc2cc(OC)c(OC)c(OC)c21 (centres undefined)	-1.4	-3.1	97.8*	7.0
O=C(Nc1ccc2oc(-c3cccc(Cl)c3Cl)nc2c1)c1ccco1	101.0*	.	.	.
O=C(Nc1cccc(Oc2ccc(C(=O)O)c(C(=O)O)c2)c1)c1ccc(-c2ccccc2)cc1	102.5*	.	.	.
Cc1ccnc(Nc2nc(-c3c(C)nc4sccn34)cs2)c1	3.0	34.2*	-1.2	-7.1
c1coc(-c2nc3c4c5c(sc4ncn3n2)CCCC5)c1	7.9	0.7	3.9	-4.8
COc1cc(C=C2C(=O)NC(=O)NC2=O)cc(Br)c1OCc1ccc([N+](=O)[O-])cc1	5.2	.	.	.
Cc1c(C(=O)NC2CCSC2=O)cccc1[N+](=O)[O-] (centres undefined)	54.9*	.	.	.
Cc1ccc(C(=O)Oc2ccc(NS(=O)(=O)c3cccc([N+](=O)[O-])c3)cc2)cc1	-4.2	.	.	.
O=C1C(Cl)=C(Nc2ccccc2)C(=O)N1c1cccc(Cl)c1	5.5	.	.	.
COc1ccc(S(=O)(=O)N2CCN(Cc3ccc([N+](=O)[O-])cc3)CC2)cc1	56.6*	.	.	.
O=C(Cn1cnc2ccccc21)N=Nc1c(O)[nH]c2ccccc12	-7.1	.	.	.
O=S1(=O)C=C(Sc2nc3ccccc3s2)c2ccccc21	6.7	5.6	45.9*	-12.1
SMILES	HePTP inhibitor	JNK3 blocker	HEK293 NFkB inh	MMP13 inh
O=C1CC(Nc2ccc(N3CCOCC3)cc2)C(=O)N1c1cccc(Cl)c1 (centres undefined)	0.7	.	.	.
Cc1ccc(C(=O)NC(=S)NCCCN2CCOCC2)cc1	103.4*	.	.	.
C=C(C)COc1ccc(-c2[nH]ncc2-c2ccc(OC)c(OC)c2)c(O)c1	0.5	7.8	57.5*	-7.9
O=C(/C=C/c1ccco1)Nc1cc(Cl)ccc1Cl	54.9*	.	.	.
COc1cc2c(c(OC)c1)C(c1cccc(OC)c1OC)CC(=O)N2 (centres undefined)	2.3	-4.0	9.1	-8.1
CCOc1ccc(C2/C(=C(\O)c3ccc(OC)c(OC)c3)C(=O)C(=O)N2c2cc(C)on2)cc1OC (centres undefined)	3.9	-2.0	6.3	1.2
O=C(NC(=S)Nc1ccc2oc(-c3ccc(Cl)cc3)nc2c1)c1ccccc1	-0.4	.	.	.
CCN(CC)c1ccc(/C=N/N2C(=O)c3ccccc3C2=O)cc1	102.2*	.	.	.
COc1cc(/C=c2\sc3nc4ccccc4n3c2=O)cc(I)c1OCC(=O)O	75.3*	.	.	.
CC1=C(C#N)c2nc(N)c(C#N)c(C)c2/C1=C/c1ccc(-c2ccc(C(=O)O)c(Cl)c2)o1	102.0*	.	.	.
COc1ccc(CCNc2c(C)c(C)nc3ncnn23)cc1	5.5	0.3	46.3*	1.6
Cc1ccc(C(=O)C2=C(O)C(=O)N(CCCn3ccnc3)C2c2ccc(OC(C)C)cc2)o1 (centres undefined)	11.4	26.6*	1.2	-8.9
CCN1C(=O)/C(=C\c2ccc(-c3ccc(C(=O)OC)cc3)o2)SC1=S	1.1	.	.	.
Cc1cccc(C)c1N(CC(=O)NN=C1CCCCCCC1)S(C)(=O)=O	6.8	.	.	.
Cc1ccc(Nc2cc(N3CCOCC3)c3noc4c3c2C(=O)c2ccccc2-4)cc1	10.6	.	.	.
Cc1ccccc1OCC(=O)O/N=C(\N)c1cccnc1	5.1	.	.	.
O=C(O)c1cc(Cl)ccc1NC(=O)C(c1ccccc1)c1ccccc1	-6.4	.	.	.

Assay outcomes from PubChem.
